The results in this text go back to ChEMBL document CHEMBL4765349, “Design, synthesis and biological evaluation of novel N-sulfonylamidine-based derivatives as c-Met inhibitors via Cu-catalyzed three-component reaction” (Eur J Med Chem, 2020).

Data set [1] can be described thus: Toxicity in Balb/c mouse assessed as survival rate at 100 mg/kg, ip measured after 15 days. The format is organism-based. The conditions noted are these: in vivo, time 15 day. In outline: (§1)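 Acute toxicity: 8-week-old male BALB/c mice, randomized in groups of n = 10, given a single intraperitoneal injection on day zero (vehicle only, 100, 200, 300 or 400 mg/kg). A further untreated group served as normal control. Survival on day 15 was reported as a percentage.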

The next data set concerns FHC. The data set is described as follows: Cytotoxicity against human FHC cells assessed as inhibtion of cell proliferation measured after 72 hrs by MTT assay. In general terms: Formazan colour is commonly taken as a measure of viable cells.
A short description of data set [2]: AUC (0 to infinity) in Balb/c mouse at 2 mg/kg, iv measured after 24 hrs by LC/MS/MS analysis. The format is ADME, organism-based. Further details: route intravenous, time 24 hrs, dose 2 mg/kg. The conditions noted are these: in vivo. In outline:
(§2)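 BALB/c mice dosed once orally at 8 mg/kg or intravenously at 2 mg/kg. Plasma concentration followed over time, and Cmax, Tmax, AUC0-∞, elimination half-life, clearance and oral bioavailability were derived from it.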

The next data set concerns HUVEC. Briefly: cells. The conditions noted are these: Homo sapiens, 72 h.
Data set [3] deals with Hepatocyte growth factor receptor (Homo sapiens, UniProt P08581). The data set is described as follows: Inhibition of c-MET (unknown origin) using poly (Glu, Tyr)4:1 as substrate in presence of ATP measured after 30 mins by HTRF assay. For orientation: In TR-FRET formats the signal depends on donor and acceptor labels being close together.
Chain of Hepatocyte growth factor receptor (P08581 whole entry): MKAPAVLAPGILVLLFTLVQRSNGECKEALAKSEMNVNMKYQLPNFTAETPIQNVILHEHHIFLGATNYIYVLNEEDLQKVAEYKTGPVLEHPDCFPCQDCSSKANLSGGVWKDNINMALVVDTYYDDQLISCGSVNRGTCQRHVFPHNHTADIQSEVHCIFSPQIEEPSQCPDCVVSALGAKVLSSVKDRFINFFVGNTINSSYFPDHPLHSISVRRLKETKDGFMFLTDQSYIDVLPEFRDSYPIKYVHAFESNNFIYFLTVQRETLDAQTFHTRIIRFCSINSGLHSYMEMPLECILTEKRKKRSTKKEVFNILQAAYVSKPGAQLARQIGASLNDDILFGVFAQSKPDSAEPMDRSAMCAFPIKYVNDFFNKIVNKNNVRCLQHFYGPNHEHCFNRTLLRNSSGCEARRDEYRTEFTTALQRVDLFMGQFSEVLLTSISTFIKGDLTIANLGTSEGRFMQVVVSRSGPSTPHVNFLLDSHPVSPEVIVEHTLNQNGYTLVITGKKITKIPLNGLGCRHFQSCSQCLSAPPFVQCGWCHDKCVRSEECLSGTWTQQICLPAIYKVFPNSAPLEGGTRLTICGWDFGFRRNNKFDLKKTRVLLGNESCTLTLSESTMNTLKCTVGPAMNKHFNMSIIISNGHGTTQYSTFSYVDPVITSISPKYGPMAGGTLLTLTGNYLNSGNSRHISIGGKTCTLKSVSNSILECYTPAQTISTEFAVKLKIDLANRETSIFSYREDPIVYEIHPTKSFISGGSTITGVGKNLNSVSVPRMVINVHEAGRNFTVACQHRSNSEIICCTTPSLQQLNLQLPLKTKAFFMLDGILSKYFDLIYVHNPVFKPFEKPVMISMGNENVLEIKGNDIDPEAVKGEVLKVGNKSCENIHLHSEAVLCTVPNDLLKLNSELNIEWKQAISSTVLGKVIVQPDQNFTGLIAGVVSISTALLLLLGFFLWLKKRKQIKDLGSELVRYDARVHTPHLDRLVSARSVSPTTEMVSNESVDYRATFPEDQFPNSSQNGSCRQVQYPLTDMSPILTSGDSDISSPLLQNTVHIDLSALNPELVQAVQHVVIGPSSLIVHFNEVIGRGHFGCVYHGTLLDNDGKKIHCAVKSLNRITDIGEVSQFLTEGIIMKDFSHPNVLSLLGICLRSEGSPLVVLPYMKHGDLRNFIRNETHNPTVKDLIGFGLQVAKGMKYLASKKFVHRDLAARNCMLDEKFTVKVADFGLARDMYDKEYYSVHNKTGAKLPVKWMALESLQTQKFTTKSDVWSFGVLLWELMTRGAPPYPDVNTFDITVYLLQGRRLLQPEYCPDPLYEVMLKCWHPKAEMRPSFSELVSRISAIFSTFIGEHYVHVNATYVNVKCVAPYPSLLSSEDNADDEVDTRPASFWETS
The subject of the next data set is HT-29. The data set is described as follows: cells. The conditions noted are these: Homo sapiens, HT-29, 72 h.
Data set [4] relates to A549. The data set is described as follows: Induction of cell cycle arrest in human A549 cells assessed as increased accumulation of cells at G2/M phase measured after 24 hrs by Propidium iodide stain based Flow cytometry assay. It is filed as functional. The conditions noted are these: dose 0.25-1 µM. Summed up:
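A549 cells exposed to vehicle or 0.25, 0.5 or 1.0 µM compound. DNA content measured by propidium iodide staining with RNase and flow cytometry, and the G2/M fraction was scored.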
(A flow cytometer gives signals particle by particle.)

The test system of data set [5] is A549. The data set is described as follows: Induction of apoptosis in human A549 cells assessed as late apoptosis measured after 12 hrs by Annexin V-FITC/ Propidium iodide stain based flow cytometry assay. The format is functional, cell-based. The conditions noted are these: dose 0.25-1 µM. Summed up: (§3)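 Cells double-stained with FITC-annexin V and propidium iodide, then flow cytometry gave the percentages of early and late apoptotic cells.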

Data set [6] can be described thus: Toxicity in Balb/c mouse assessed as no abnormality at 100 to 200 mg/kg, ip measured after 15 days. The conditions noted are these: in vivo, 360 h, dose 100-200 mg/kg, time 15 day. It is filed as organism-based. In outline:
(§4)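 Acute toxicity in 8-week-old male BALB/c mice, randomized into groups of n = 10. Single intraperitoneal dose on day 0 of vehicle or 100, 200, 300 or 400 mg/kg, plus an untreated control group. Mice watched for 15 days for deaths, abnormalities, anaphylactic or allergic reactions and body weight loss.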

Data set [7] can be described thus: Selectivity index, ratio of IC50 for human FHC cells assessed as inhibition of cell proliferation to IC50 of HT-29 cells assessed as inhibition of cell proliferation. It is filed as toxicity. The following applies: FHC cells versus HT-29 cells, read-out: Selectivity Index.
Data set [8] has as its target T1, Receptor-type tyrosine-protein kinase FLT3 (Homo sapiens, UniProt P36888).
T1 sequence (P36888 whole entry): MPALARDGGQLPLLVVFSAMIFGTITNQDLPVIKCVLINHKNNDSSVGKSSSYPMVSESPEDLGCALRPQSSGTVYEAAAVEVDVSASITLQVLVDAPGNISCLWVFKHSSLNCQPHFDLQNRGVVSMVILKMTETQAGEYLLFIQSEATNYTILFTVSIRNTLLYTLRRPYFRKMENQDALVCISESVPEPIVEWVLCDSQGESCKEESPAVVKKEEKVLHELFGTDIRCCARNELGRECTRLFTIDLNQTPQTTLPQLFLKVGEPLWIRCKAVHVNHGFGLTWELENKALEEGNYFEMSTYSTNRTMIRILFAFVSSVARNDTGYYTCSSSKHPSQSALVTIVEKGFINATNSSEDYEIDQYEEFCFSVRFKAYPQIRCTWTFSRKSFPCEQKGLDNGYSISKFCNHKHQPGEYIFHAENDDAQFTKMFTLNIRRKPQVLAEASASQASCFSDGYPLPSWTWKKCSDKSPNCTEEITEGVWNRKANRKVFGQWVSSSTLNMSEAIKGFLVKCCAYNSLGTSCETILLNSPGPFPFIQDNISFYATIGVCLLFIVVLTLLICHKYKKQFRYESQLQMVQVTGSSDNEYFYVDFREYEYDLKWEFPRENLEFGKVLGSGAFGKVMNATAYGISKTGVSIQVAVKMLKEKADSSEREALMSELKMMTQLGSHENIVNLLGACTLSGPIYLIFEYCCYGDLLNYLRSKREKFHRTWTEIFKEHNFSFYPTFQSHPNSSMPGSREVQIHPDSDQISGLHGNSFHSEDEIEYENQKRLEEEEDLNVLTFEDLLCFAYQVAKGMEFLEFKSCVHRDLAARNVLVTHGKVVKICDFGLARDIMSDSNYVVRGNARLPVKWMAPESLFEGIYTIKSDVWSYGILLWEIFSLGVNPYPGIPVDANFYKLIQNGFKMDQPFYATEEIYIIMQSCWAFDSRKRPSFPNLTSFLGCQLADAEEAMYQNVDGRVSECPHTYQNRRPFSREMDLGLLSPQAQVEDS
Briefly: Inhibition of FLT-3 (unknown origin) using poly (Glu, Tyr)4:1 as substrate in presence of ATP measured after 30 mins by HTRF assay.

Data set [9] in a line: Toxicity in Balb/c mouse assessed as survival rate at 400 mg/kg, ip measured after 15 days. It is filed as organism-based. The following applies: in vivo, time 15 day. Summed up: as §1
The nature of data set [10]: Oral bioavailability in Balb/c mouse at 8 mg/kg measured after 24 hrs by LC/MS/MS analysis. The format is ADME, organism-based. The conditions noted are these: in vivo. Summed up:
as §2

Data set [11] is described as follows: Toxicity in Balb/c mouse assessed as anaphylactic response at 100 to 200 mg/kg, ip measured after 15 days. It is filed as organism-based. The conditions noted are these: in vivo, 360 h, dose 100-200 mg/kg, time 15 day. Summed up:
as §4

Data set [12] has as its target Mast/stem cell growth factor receptor Kit (Homo sapiens, UniProt P10721). Briefly: Inhibition of c-Kit (unknown origin) using poly (Glu, Tyr)4:1 as substrate in presence of ATP measured after 30 mins by HTRF assay. In outline: (§5)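 Kinase inhibition measured by homogeneous time-resolved fluorescence (HTRF) across a panel of Ron, ALK and other tyrosine kinases, with IC50 as the read-out.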

Data set [13] is described as follows: Cmax in Balb/c mouse at 2 mg/kg, iv measured after 24 hrs by LC/MS/MS analysis. It is filed as ADME, organism-based. More on the design: route intravenous, dose 2 mg/kg, time 24 hrs. The following applies: in vivo. In outline: as §2
A short description of data set [14]: Toxicity in Balb/c mouse assessed as survival rate at 300 mg/kg, ip measured after 15 days. It is filed as organism-based. The following applies: in vivo, time 15 day. In outline:
as §1

Data set [15] concerns the target Platelet-derived growth factor receptor beta (Homo sapiens, UniProt P09619). Briefly: Inhibition of PDGFR beta (unknown origin) using poly (Glu, Tyr)4:1 as substrate in presence of ATP measured after 30 mins by HTRF assay. In outline: as §5
The subject of data set [16] is A549. The data set is described as follows: Induction of apoptosis in human A549 cells assessed as late apoptosis at 1 uM measured after 12 hrs by Annexin V-FITC/ Propidium iodide stain based flow cytometry assay relative to control. It is filed as functional. Summed up: as §3
The target in data set [17] is ALK tyrosine kinase receptor (Homo sapiens, UniProt Q9UM73). Briefly: Inhibition of ALK (unknown origin) using poly (Glu, Tyr)4:1 as substrate in presence of ATP measured after 30 mins by HTRF assay. In outline: as §5
Chain of ALK tyrosine kinase receptor (Q9UM73 whole entry): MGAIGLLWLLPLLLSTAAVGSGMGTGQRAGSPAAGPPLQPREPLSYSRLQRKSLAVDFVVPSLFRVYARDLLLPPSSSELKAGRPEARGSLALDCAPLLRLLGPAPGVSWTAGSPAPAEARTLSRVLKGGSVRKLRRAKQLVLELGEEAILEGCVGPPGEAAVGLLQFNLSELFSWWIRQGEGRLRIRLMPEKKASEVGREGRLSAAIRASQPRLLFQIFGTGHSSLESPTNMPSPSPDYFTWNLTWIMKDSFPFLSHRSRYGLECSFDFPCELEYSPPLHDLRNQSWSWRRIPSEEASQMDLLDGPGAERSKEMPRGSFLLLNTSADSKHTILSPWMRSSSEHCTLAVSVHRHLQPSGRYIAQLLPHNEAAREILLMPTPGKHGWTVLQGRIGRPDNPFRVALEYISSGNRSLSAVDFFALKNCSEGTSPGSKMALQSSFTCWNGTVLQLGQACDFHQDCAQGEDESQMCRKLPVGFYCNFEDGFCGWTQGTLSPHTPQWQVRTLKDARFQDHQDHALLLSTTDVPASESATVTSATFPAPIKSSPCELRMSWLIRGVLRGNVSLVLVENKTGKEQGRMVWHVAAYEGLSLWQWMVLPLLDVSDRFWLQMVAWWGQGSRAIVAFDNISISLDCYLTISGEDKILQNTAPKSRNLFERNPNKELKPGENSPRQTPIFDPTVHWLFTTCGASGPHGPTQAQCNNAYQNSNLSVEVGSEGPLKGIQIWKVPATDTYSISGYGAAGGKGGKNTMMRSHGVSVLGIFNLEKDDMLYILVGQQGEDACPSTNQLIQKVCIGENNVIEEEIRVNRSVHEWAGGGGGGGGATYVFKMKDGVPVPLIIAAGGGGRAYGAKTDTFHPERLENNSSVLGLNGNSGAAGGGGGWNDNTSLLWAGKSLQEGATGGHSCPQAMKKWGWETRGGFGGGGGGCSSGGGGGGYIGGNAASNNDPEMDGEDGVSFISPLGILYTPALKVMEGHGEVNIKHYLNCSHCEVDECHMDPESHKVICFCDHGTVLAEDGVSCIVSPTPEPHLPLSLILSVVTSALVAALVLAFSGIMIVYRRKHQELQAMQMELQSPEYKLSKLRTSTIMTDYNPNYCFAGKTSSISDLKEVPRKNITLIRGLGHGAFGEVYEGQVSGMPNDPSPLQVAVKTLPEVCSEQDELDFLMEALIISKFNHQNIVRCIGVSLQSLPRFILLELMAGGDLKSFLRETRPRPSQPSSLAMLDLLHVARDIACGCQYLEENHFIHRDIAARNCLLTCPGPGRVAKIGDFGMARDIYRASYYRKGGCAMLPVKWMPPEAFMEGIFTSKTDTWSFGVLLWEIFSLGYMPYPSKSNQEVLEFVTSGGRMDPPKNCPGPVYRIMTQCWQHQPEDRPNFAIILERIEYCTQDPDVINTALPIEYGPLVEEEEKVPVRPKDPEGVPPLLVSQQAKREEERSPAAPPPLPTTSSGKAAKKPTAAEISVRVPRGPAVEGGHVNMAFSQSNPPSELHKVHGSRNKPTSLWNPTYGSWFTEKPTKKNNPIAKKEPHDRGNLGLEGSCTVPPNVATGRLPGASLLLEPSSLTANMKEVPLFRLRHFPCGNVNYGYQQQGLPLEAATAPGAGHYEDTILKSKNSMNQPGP

Chain of Platelet-derived growth factor receptor beta (P09619 whole entry): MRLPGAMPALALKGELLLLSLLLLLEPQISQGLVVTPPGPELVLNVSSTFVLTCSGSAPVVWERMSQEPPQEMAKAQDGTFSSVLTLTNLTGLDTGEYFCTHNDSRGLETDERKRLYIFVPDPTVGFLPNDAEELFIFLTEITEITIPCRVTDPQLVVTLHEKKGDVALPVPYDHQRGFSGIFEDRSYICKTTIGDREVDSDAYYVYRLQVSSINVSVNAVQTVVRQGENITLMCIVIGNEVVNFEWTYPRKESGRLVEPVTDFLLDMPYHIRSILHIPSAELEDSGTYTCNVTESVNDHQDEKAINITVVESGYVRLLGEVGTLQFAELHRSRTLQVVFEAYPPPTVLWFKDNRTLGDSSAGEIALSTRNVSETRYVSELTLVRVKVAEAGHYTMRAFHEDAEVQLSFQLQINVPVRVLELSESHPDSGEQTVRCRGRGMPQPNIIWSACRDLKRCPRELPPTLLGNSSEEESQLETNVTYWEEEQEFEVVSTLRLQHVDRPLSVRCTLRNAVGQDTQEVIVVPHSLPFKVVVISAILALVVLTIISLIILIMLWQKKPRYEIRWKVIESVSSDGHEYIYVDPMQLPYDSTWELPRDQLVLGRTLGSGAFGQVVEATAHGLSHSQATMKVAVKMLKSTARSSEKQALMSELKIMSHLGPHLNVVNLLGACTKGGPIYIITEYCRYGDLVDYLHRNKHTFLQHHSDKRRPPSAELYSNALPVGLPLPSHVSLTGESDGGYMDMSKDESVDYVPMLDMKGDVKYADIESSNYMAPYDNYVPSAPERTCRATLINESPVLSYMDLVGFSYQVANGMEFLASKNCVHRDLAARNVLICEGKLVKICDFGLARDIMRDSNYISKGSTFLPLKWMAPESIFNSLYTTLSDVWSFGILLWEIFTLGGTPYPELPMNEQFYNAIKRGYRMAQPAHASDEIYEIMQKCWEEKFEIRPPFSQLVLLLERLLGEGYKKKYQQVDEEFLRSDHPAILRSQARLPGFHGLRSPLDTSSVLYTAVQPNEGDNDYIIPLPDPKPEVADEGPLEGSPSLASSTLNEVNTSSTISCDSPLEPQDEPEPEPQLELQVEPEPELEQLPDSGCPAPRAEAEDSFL
Chain of Mast/stem cell growth factor receptor Kit (P10721 whole entry): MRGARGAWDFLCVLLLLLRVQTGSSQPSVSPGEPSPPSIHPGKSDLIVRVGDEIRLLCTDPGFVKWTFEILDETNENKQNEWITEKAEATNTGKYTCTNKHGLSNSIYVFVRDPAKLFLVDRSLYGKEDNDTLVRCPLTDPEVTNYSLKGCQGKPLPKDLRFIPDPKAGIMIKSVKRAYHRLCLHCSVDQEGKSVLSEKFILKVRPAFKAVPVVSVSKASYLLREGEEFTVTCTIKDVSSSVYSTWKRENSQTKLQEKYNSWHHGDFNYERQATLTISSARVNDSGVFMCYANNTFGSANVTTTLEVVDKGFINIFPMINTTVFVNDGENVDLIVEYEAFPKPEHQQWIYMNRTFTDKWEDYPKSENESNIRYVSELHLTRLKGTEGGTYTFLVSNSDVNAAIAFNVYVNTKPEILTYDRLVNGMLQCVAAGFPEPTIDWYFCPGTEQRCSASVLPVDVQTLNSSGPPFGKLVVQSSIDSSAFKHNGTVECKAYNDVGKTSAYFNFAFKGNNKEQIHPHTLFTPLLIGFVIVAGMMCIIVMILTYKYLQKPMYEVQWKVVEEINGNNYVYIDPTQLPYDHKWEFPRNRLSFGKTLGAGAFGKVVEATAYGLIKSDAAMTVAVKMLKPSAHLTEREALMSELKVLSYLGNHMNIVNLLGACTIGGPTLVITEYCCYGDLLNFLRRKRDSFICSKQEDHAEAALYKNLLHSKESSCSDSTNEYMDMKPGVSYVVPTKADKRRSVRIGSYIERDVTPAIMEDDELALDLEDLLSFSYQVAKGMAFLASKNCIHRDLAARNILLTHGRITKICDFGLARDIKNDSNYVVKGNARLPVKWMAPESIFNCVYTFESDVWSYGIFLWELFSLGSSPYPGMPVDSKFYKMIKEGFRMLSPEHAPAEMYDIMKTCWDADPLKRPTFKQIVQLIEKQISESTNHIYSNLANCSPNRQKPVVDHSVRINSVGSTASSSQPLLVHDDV

For `COCC/C(=N\S(=O)(=O)Cc1ccc(Cl)cc1)Nc1ccc(Oc2ccnc3cc(OCCCN4CCOCC4)c(OC)cc23)c(F)c1`, the values for the survival at 360 h in data set [1], in [9] and in data set [14] were 100%, 50% and 70%, respectively. The IC50 (in general, the concentration at which inhibition is half-maximal) in the data set with FHC amounted to 6120 nM; with HUVEC, 1350 nM; in [3] it was 2.89 nM; in the data set on HT-29 it was 320 nM; in data set [8], 7.28 nM; in data set [12] it was 4.26 nM. Further, the IC50 is 565 nM in data set [15] and > 10000 nM in data set [17]. Moreover, the AUC in data set [2] was 2.3 µg/h/mL. The Activity result in the data set on A549 [4] is “Dose-dependent effect”; in the data set on A549 [5] it was “Dose-dependent effect”; in [6], “Non-Toxic”; in data set [11], “Non-Toxic”; in the data set on A549 [16], 30.99%. Also, the selectivity ratio in data set [7] turned out to be 19.1. The bioavailability (commonly the share of a dose that reaches the circulation, judged against a reference dose that is usually intravenous) in [10] came out at 74%. Also, in [13], the Cmax – broadly, the highest concentration seen after dosing – is 676 ng/mL.
